This note sets out measurements from ChEMBL document CHEMBL3120085 (J Med Chem, 2014).

Data set [1] is described as follows: Apparent passive permeability from apical to basolateral side in dog RRCK cells. It is filed as ADME, cell-based, Canis lupus familiaris, MDCKII-LE. As to conditions: MDCK. A digest of the protocol:
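Passive A→B permeability measured across RRCK cells, a low-transporter line isolated from MDCK cells.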

A short description of data set [2]: Oral bioavailability in monkey at 30 mg/kg. As to conditions: rhesus monkey, in vivo. The format is ADME, organism-based, Macaca mulatta. The method in brief: (§1)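 F from mean AUC0−∞ after single doses: rat 1 mg/kg iv and 5 mg/kg po (n = 3/dose, or iv n = 2); monkey 1 mg/kg iv and 30 mg/kg po, n = 2/dose.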
A short description of data set [3]: Ratio of unbound drug level in brain homogenate to plasma in rat at 1 mg/kg, sc after 4 hrs. It is filed as ADME, organism-based. On the set-up: dose 1 mg/kg, route subcutaneous. A digest of the protocol:
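Rat neuropharmacokinetic study, single 1 mg/kg sc dose, n = 2 per time point. Ratio derived from AUC0−4 of unbound brain versus unbound plasma concentration. Unbound concentrations were corrected using the unbound fraction measured in brain homogenate and in plasma.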

Data set [4] can be described thus: Volume of distribution at steady state in rat. As to conditions: in vivo, read-out: Vdss. The format is ADME, organism-based.
Data set [5] can be described thus: Volume of distribution at steady state in monkey. The settings on record: rhesus monkey, in vivo; read-out: Vdss. It is filed as ADME, organism-based, Macaca mulatta.
Data set [6] can be described thus: Oral bioavailability in rat at 5 mg/kg. The format is ADME, organism-based. The settings on record: in vivo. The method in brief: as §1
Data set [7] can be described thus: Ratio of unbound drug level in brain homogenate to plasma in rat at 1 mg/kg, sc. Also on record: dose 1 mg/kg, route subcutaneous. It is filed as ADME, organism-based.

For `CCC(C)NC(=O)c1nn(C)c2nc(OCc3cccc(C)n3)ccc12` (stereo not given), the Papp A→B in data set [1] stood at 19.8 ×10⁻⁶ cm/s.
With `Cn1nc(-c2ncccc2OC(F)F)c2ncc(OCc3ccccn3)nc21`, in data set [1], the Papp A→B was found to be 28.7 ×10⁻⁶ cm/s.
In the case of `Cc1ccncc1-c1nn(C)c2nc(OCc3ccccn3)cnc12`, the Papp A→B in data set [1] came out at 21 ×10⁻⁶ cm/s. Moreover, the bioavailability came out at 67% in data set [2] and 28% in data set [6]. Besides, in data set [3], the Kp uu at 4 h came to 2. Further, the Vd was found to be 1.3 L/kg in data set [4] and 0.69 L/kg in data set [5].
In the case of `Cc1ccnnc1-c1nn(C)c2nc(OCc3ccccn3)cnc12`, in data set [1], the Papp A→B turned out to be 21.5 ×10⁻⁶ cm/s.
On to `Cn1nc(-c2cccnc2)c2ncc(OCc3ccccn3)nc21`, for which the Papp A→B in data set [1] turned out to be 22.5 ×10⁻⁶ cm/s.
On the same count and under the same terms, the same measure for `Cn1nc(-c2cccnc2)c2ccc(OCc3ccccn3)nc21`: 24.4 ×10⁻⁶ cm/s; for `Cc1c(Cl)cncc1-c1nn(C)c2nc(OCc3ccccn3)cnc12`: 14.1 ×10⁻⁶ cm/s; for `Cn1nc(-c2ccccn2)c2ccc(OCc3ccccn3)nc21`: 11.7 ×10⁻⁶ cm/s.
Take `CCN(CC)C(=O)c1nn(C)c2nc(OCc3ccccn3)cnc12`: in data set [1], the Papp A→B worked out at 31.5 ×10⁻⁶ cm/s. This compound also had a bioavailability in data set [6] of 35%. The Kp uu in data set [7] amounted to 0.51.
As to `Cn1nc(-c2cnccc2C(F)(F)F)c2ncc(OCc3ccccn3)nc21`, the Papp A→B in data set [1] was 21.4 ×10⁻⁶ cm/s.
Still for that read-out and setting: the same measure for `Cn1nc(-c2ccccc2)c2ccc(OCc3ccccn3)nc21`: 0.78 ×10⁻⁶ cm/s.
As for `C[C@@H]1CCCN1C(=O)c1nn(C)c2nc(OCc3ccccn3)ccc12`, the Papp A→B in data set [1] was determined as 21 ×10⁻⁶ cm/s. The compound further gave a bioavailability in data set [6] of 0.4%. The Kp uu in data set [7] was determined as 1.01.
In the case of `CCn1nc(-c2cnccc2C)c2ncc(OCc3ccccn3)nc21`, the Papp A→B in data set [1] was found to be 13.8 ×10⁻⁶ cm/s.
The same measure, in the same setting: the same measure for `Cc1ccncc1-c1nn(C2CC2)c2nc(OCc3ccccn3)cnc12`: 19.6 ×10⁻⁶ cm/s; for `Cc1c(-c2nn(C)c3nc(OCc4ccccn4)cnc23)cnn1C`: 14.4 ×10⁻⁶ cm/s; for `Cc1cccnc1-c1nn(C)c2nc(OCc3ccccn3)cnc12`: 28.5 ×10⁻⁶ cm/s.

As usually defined, the Papp A→B is the apparent permeability from the apical to the basolateral side of a cell layer. One may read the bioavailability as the share of a dose that reaches the circulation, judged against a reference dose that is usually intravenous.
